Assay results from different studies.
Lines come from different studies, so protocols differ.
Matrix: plasma

| Structure (SMILES) | system | conditions | Cmax |
| --- | --- | --- | --- |
| CCCCC1=NC2(CCCC2)C(=O)N1Cc1ccc(-c2ccccc2S(=O)(=O)Nc2noc(C)c2C)c(COCC)c1 | human | oral, 200 mg, single dose, fed, healthy volunteers | 6280 ng/mL |
| Br.Cc1ccc(Sc2ccccc2N2CCNCC2)c(C)c1 | human | oral, 20 mg, multiple doses, steady state, healthy volunteers | 33 ng/mL |
| CNCC[C@H](Oc1cccc2ccccc12)c1cccs1 | female human | oral, 60 mg, multiple doses, once daily | 54 ng/mL |
| O=C(/C=C/c1cccc(S(=O)(=O)Nc2ccccc2)c1)NO | human | intravenous, 1900 mg/m², patients | 106000 ng/mL |
| COC(=O)N[C@@H](C)CNc1nccc(-c2cn(C(C)C)nc2-c2cc(Cl)cc(NS(C)(=O)=O)c2F)n1 | human | oral, 50 mg, single dose | 482 ng/mL |
| Cn1c(=O)oc2ccc(-c3ccc(C[C@@H](C#N)NC(=O)[C@@H]4CNCCCO4)cc3)cc21 | male human | oral, 5 mg, single dose, healthy volunteers | 50.7 nM |
| CC(C)(Sc1ccncc1-c1ccc(C#N)c2ccccc12)C(=O)O | male human | oral, 5 mg, single dose, fed, healthy volunteers | 45.7 ng/mL |
| FC(F)(F)c1ccc(CNc2ccc(Cc3c[nH]c4ncc(Cl)cc34)cn2)cn1 | human | oral, 1200 mg, multiple doses, patients | 8730 ng/mL |
| CS(=O)(=O)CCNCc1ccc(-c2ccc3ncnc(Nc4ccc(OCc5cccc(F)c5)c(Cl)c4)c3c2)o1 | human | oral, 500 mg, multiple doses, twice daily, steady state, patients | 2370 ng/mL |
| Cn1cc(-c2ccc(S(=O)(=O)[C@@H]3C[C@@H](C(=O)NC4(C#N)CC4)N(C(=O)C4(C(F)(F)F)CC4)C3)c(C(F)(F)F)c2)cn1 | human | oral, 100 mg, single dose, fed | 946 ng/mL |
| COc1cc2c(Nc3ccc(Br)cc3F)ncnc2cc1OCC1CCN(C)CC1 | human | oral, 65 mg/m², multiple doses, once daily, steady state, patients | 868 ng/mL |
| CC(C)(O)c1ccccc1-c1ccc2[nH]c(/C=C/c3ccc(C(F)(F)F)cc3)nc2c1 | male human | oral, 120 mg, single dose, fasted, healthy volunteers | 261 ng/mL |
| N#CN1C[C@H](n2nc(-c3ccc(Oc4ccc(Cl)cn4)cc3)c(C(N)=O)c2N)CCC12CC2 | human | oral, 600 mg, single dose, fasted | 1120 ng/mL |
| C/C(=C\c1csc(C)n1)[C@@H]1C[C@@H]2O[C@]2(C)CCC[C@H](C)[C@H](O)[C@@H](C)C(=O)C(C)(C)[C@@H](O)CC(=O)N1 | human | intravenous, 15 mg/m², patients | 89.6 ng/mL |
| CCOc1cc2ncc(C#N)c(Nc3ccc(OCc4ccccn4)c(Cl)c3)c2cc1NC(=O)/C=C/[C@H]1CCCN1C | human | oral, 80 mg, single dose | 26.5 ng/mL |
| Oc1cc(O)c2c(c1)O[C@@H](c1ccc(O)c(O)c1)[C@@H](O)C2 | human | oral, 30 mg, single dose | 0.7 ng/mL |
| COCCOc1cnc2ccn([C@H](C)c3nnc4c(F)cc(-c5cnn(C)c5)cn34)c(=O)c2c1 | human | oral, 100 mg, multiple doses, once daily, patients | 2300 ng/mL |
| CO[C@H]1CC[C@H](N2C(=O)CNc3ncc(-c4ccc(C(C)(C)O)nc4)nc32)CC1 | human | oral, 60 mg, patients | 319 ng/mL |
| NC(=O)c1cnc2[nH]ccc2c1N[C@@H]1[C@@H]2CC3C[C@H]1C[C@@](O)(C3)C2 | human | oral, 100 mg twice daily, multiple doses, patients | 256 ng/mL |

| Structure (SMILES) | system | conditions | Cmax |
| --- | --- | --- | --- |
| COc1cc(C(=O)NC2CCN(C)CC2)c(F)cc1Nc1ncc(C(F)(F)F)c(Oc2cccc3c2C(=O)N(C)C3)n1 | human | oral, 10 mg, multiple doses, once daily, steady state, patients | 59.2 nM |
| CO[C@@H]1[C@H](OC(=O)N2CC(CCN3CCOCC3)C2)CC[C@]2(CO2)[C@H]1[C@@]1(C)O[C@@H]1CC=C(C)C | human | subcutaneous, 4.8 mg, single dose, healthy volunteers | 18.7 ng/mL |
| NS(=O)(=O)NCCNc1nonc1C(=NO)Nc1ccc(F)c(Br)c1 | human | oral, 500 mg, multiple doses, twice daily, steady state, patients | 4820 nM |
| CCO[C@H]1CCN(Cc2c(OC)cc(C)c3[nH]ccc23)[C@H](c2ccc(C(=O)O)cc2)C1 | human | oral, 100 mg, multiple doses, twice daily, patients | 2640 ng/mL |
| CC(C)(C(=O)N1CCOc2c(C#N)cncc2C1)C(F)F | human | oral, 20 mg, multiple doses, once daily | 250 ng/mL |
| Cc1ccc(C(=O)N(CCCN)[C@@H](c2oc3cc(Cl)ccc3c(=O)c2Cc2ccccc2)C(C)C)cc1 | human | intravenous, 2 mg/m², single dose, patients, infusion | 233 ng/mL |
| CC(C)n1cc(C#N)c2cc(-n3cc(C(=O)O)cn3)ccc21 | male human | oral, 600 mg, single dose, fasted, healthy volunteers | 18200 ng/mL |
| CCn1c(=O)c(-c2cc(NC(=O)Nc3ccccc3)c(F)cc2Br)cc2cnc(NC)cc21 | human | oral, 20 mg, single dose, patients | 109 ng/mL |
| CO[C@H]1/C=C\C=C(/C)C(=O)NC2=CC(=O)C(NCCN(C)C)=C(C[C@@H](C)C[C@H](OC)[C@H](O)[C@@H](C)/C=C(\C)[C@@H]1OC(N)=O)C2=O | human | intravenous, 27 mg/m², patients, infusion | 443 ng/mL |
| COc1ccc([C@@H]2CN(C(=O)[C@@H](O)CO)C[C@@]2(C)[C@@H](C)O)cc1OC1CN(c2ccc(C)cn2)C1 | human | oral, 5 mg, single dose, healthy volunteers | 213 ng/mL |
| CNC(=O)c1cc(Oc2ccc(NC(=O)Nc3cc(C(C)(C)C)nn3-c3ccc4ncccc4c3)c(F)c2)ccn1 | human | oral, 200 mg, multiple doses, twice daily | 377 ng/mL |
| CCCOc1ccc([C@H]2CNC(=O)N2c2ccc3[nH]cnc3c2)cc1 | human | oral, 200 mg, single dose, fasted, healthy volunteers | 1200 ng/mL |
| Nc1cc(C(F)(F)F)c(-c2cc(N3CCOCC3)nc(N3CCOCC3)n2)cn1 | human | oral, 100 mg/day, patients | 1080 ng/mL |
| O=C(Nc1c(Cl)cncc1Cl)c1ccc(OC(F)F)c(OCC2CC2)c1 | human | oral, 0.375 mg, single dose, fasted | 9.2 ng/mL |
| CCc1nc2c(C)cc(N3CCN(CC(=O)N4CC(O)C4)CC3)cn2c1N(C)c1nc(-c2ccc(F)cc2)c(C#N)s1 | human | oral, 600 mg, single dose, fasted, healthy volunteers | 5800 ng/mL |
| COc1cc2c(cc1OC)CN(CCc1ccc(NC(=O)c3cc(OC)c(OC)cc3NC(=O)c3cnc4ccccc4c3)cc1)CC2 | human | intravenous, 1.5 mg/kg, patients | 2300 nM |
| C[C@@]1(c2cc(NC(=O)c3ccc(C#N)cn3)ccc2F)C=CSC(N)=N1 | human | oral, 150 mg, single dose | 906 ng/mL |
| C#Cc1cccc(Nc2ncnc3cc(OCCOC)c(OCCOC)cc23)c1 | human | oral, 50 mg, patients | 1170 nM |
| C=C(F)C(=O)N1CCN(c2nc(OC[C@@H]3CCCN3C)nc3c2CCN(c2cccc4cccc(Cl)c24)C3)C[C@@H]1CC#N | human | oral, 600 mg, single dose, fasted | 984 ng/mL |
